From PubChem
Shown is part of a subset that was picked to be rich in hits.
UPR CHOP act – apoptotic UPR (CHOP) activation; CHO-CHOP luciferase reporter, luminescence; percent of tunicamycin response over DMSO baseline; activation, % at 10 µM; 330,000 tested, 0.34% active; AID 449763;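 active = at 10 µM dose, activation of 40% or more, normalized to positive control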
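Dosing – one dose, 10 µM in 0.5% DMSO · System – CHO-CHOP cells, stable luciferase reporter of PERK-eIF2a-CHOP signalling · Input – 500 cells/well · Control set – tunicamycin 10 µg/mL final as positive, DMSO-only wells as negative · Timing – 6 h compound treatment, 37 °C · Measure – % activation vs tunicamycin · Technique – luminescence read with Steady-Glo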
CHOP inhibitor – CHOP inhibition in unfolded protein response. CHO-K1 CHOP-promoter luciferase, tunicamycin-induced, 15-18 h. inhibition, % at 10 µM. 220,000 tested, 3.8% active;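 active = compounds that reduced the stress-induced luciferase reporter signal by more than about 70% of percent inhibition, limit read from the data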
iPSC survival up – increases survival of single human iPS cells | 360,000 tested, 0.044% active | hiPSC single-cell survival, ATPlite luminescence; 100% = ROCK inhibitor wells, 0% = DMSO | survival enhancement, % at 20 µM; in the data active = survival enhancement above about 18%;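 note: cells exposed to compounds for 16 hours before the ATP read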
XBP1 UPR activ – adaptive UPR (XBP1) activation. CHO-XBP1 luciferase reporter, IRE1-XBP1 UPR activation, luminescence; percent of tunicamycin response, DMSO as zero. activation, % at 20 µM. 330,000 tested, 0.33% active;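 active = versus positive control, 20 µM dose yields 30% or more activation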
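Assay system: CHO-XBP1 luciferase reporter cells; Schedule: 6 h treatment, 37 °C; Detection: glow luminescence from Steady-Glo reagent; Benchmarks: high control tunicamycin 10 µg/mL final, low control DMSO vehicle only.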
H9c2 protect – protects H9c2 cardiomyocytes from peroxide injury; H2O2 injury protection, ATPLite, 2 h; protection from H2O2 cell death, % at 20 µM; 360,000 tested, 0.63% active; AID 588492;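 active = compounds giving at least 50% protection of heart cells from peroxide-induced death in the single-dose screen, raw or plate-pattern-corrected value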
CHOP confirm – confirmation of CHOP induction inhibitors; shares compounds with CHOP inhibitor; CHO-CHOP promoter luciferase reporter, tunicamycin-induced, luminescence; inhibition, % at 10 µM; 2,100 tested, 45% active;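 active = mean of three repeat readings of reporter signal inhibition above a set limit, cut at about 70% in these data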
Hits are given with their value.

What do the screens show for `CCOC(=O)c1ccc(-c2ccc(/C=C(\C#N)C(=O)NCc3cccs3)o2)cc1`?
CHOP inhibitor: 105; iPSC survival up: inactive; H9c2 protect: inactive; CHOP confirm: inactive

Results for CCCc1ccc(O)c(N=Cc2cc(Br)cc(OCC)c2O)c1 ?
UPR CHOP act: inactive; CHOP inhibitor: 97; iPSC survival up: inactive; XBP1 UPR activ: inactive; H9c2 protect: 71; CHOP confirm: 110

Results for CC1=NN(c2ccc(C)c(C)c2)C(=O)/C1=C\C=C\c1ccc([N+](=O)[O-])o1 ?
UPR CHOP act: inactive; CHOP inhibitor: 108; iPSC survival up: inactive; XBP1 UPR activ: inactive; H9c2 protect: inactive; CHOP confirm: inactive

How did COc1cc(-n2nnnc2SCC(=O)N2CCN(c3ccc(F)cc3)CC2)c(OC)cc1Cl do in these assays?
CHOP inhibitor: 98; iPSC survival up: inactive; H9c2 protect: inactive; CHOP confirm: inactive

How did CN(C)c1ccc(/C=C2\SC(=O)N(CCc3nnc(N)s3)C2=O)cc1 do in these assays?
UPR CHOP act: inactive; CHOP inhibitor: 100; iPSC survival up: inactive; XBP1 UPR activ: inactive; H9c2 protect: inactive; CHOP confirm: 127

Results for CCCNC(=O)C1(C)CCN(Cc2ccc(-c3ccccc3)o2)C1 (stereo not given) ?
iPSC survival up: inactive; H9c2 protect: inactive

Results for CCCCS(=O)(=O)/C=C\C=C/S(=O)(=O)CCCC ?
UPR CHOP act: inactive; iPSC survival up: inactive; XBP1 UPR activ: inactive; H9c2 protect: inactive; CHOP confirm: 127

Results for Cc1ccc2[nH]c(O)c(N=NC(=O)CCc3ccccc3)c2c1Br ?
UPR CHOP act: inactive; CHOP inhibitor: 107; iPSC survival up: inactive; XBP1 UPR activ: inactive; H9c2 protect: inactive; CHOP confirm: 83

How did CCOc1cc(-c2nc(-c3ccc(C)nc3OCC)no2)cc(OCC)c1OCC do in these assays?
UPR CHOP act: inactive; CHOP inhibitor: inactive; iPSC survival up: inactive; XBP1 UPR activ: inactive; H9c2 protect: inactive

What do the screens show for `CC1CCc2nc(NC(=O)CSc3nc4ccccc4o3)sc2C1` (stereo not given)?
UPR CHOP act: inactive; CHOP inhibitor: 97; iPSC survival up: inactive; XBP1 UPR activ: inactive; H9c2 protect: inactive; CHOP confirm: inactive

Results for O=S(=O)(NCc1cc(-c2ccc(Cl)cc2)no1)c1ccc(Cl)cc1 ?
UPR CHOP act: inactive; CHOP inhibitor: 102; iPSC survival up: inactive; XBP1 UPR activ: inactive; H9c2 protect: inactive; CHOP confirm: inactive

How did CC(/C=C1\SC(=O)N(CCCC(=O)O)C1=O)=C\c1ccccc1 do in these assays?
CHOP inhibitor: 101; iPSC survival up: inactive; H9c2 protect: inactive; CHOP confirm: 110

What do the screens show for `Cn1c(N)c(C#N)c(-c2ccccc2)c(C#N)c1=O`?
iPSC survival up: inactive; H9c2 protect: inactive

Results for NS(=O)(=O)c1ccc(CCNc2ncnc3sccc23)cc1 ?
UPR CHOP act: inactive; iPSC survival up: inactive; XBP1 UPR activ: inactive; H9c2 protect: inactive

Results for Nc1nc(-c2ccccc2)c(N=Nc2ccccc2Cl)s1 ?
UPR CHOP act: inactive; CHOP inhibitor: 97; iPSC survival up: inactive; XBP1 UPR activ: inactive; H9c2 protect: inactive; CHOP confirm: 80

What do the screens show for `COc1cc(-c2cc(NC(C)=O)c3ncc(-c4cc(OC)c(OC)c(OC)c4)n3c2)cc(OC)c1OC`?
iPSC survival up: inactive; H9c2 protect: 66.2

What do the screens show for `CCCC[C@@H](CNC)NC[C@H](NCCCCC1CCCCC1)C(C)C`?
UPR CHOP act: inactive; iPSC survival up: inactive; XBP1 UPR activ: inactive; H9c2 protect: inactive

What do the screens show for `Cc1cccc(C)c1NC1=C(Cl)C(=O)OC1OC(=O)c1ccccc1` (stereo not given)?
UPR CHOP act: inactive; CHOP inhibitor: inactive; iPSC survival up: inactive; XBP1 UPR activ: inactive; H9c2 protect: inactive

How did COc1cccc(Cn2cc(C)cc(NC(=O)NCc3ccccc3)c2=O)c1 do in these assays?
UPR CHOP act: inactive; iPSC survival up: inactive; XBP1 UPR activ: inactive; H9c2 protect: inactive

How did Cc1ccc(Nc2nc(N)c([N+](=O)[O-])c(NCc3ccco3)n2)cc1 do in these assays?
UPR CHOP act: inactive; CHOP inhibitor: 101; iPSC survival up: inactive; XBP1 UPR activ: inactive; H9c2 protect: inactive; CHOP confirm: inactive

Results for COc1cc(/C=N/Nc2nncn2/N=C/c2ccc(O)c(OC)c2)ccc1O ?
UPR CHOP act: inactive; CHOP inhibitor: inactive; iPSC survival up: inactive; XBP1 UPR activ: inactive; H9c2 protect: inactive
